Bioassay records: PubChem, several laboratories
sEH activator: activators of human soluble epoxide hydrolase. P34913. purified human sEH enzymatic activity, activator screen. hit rate 0.04% among 91,000. activation, % at 2 µM; in the data active means activation above about 37%
Target sequence (P34913 whole entry, looked up): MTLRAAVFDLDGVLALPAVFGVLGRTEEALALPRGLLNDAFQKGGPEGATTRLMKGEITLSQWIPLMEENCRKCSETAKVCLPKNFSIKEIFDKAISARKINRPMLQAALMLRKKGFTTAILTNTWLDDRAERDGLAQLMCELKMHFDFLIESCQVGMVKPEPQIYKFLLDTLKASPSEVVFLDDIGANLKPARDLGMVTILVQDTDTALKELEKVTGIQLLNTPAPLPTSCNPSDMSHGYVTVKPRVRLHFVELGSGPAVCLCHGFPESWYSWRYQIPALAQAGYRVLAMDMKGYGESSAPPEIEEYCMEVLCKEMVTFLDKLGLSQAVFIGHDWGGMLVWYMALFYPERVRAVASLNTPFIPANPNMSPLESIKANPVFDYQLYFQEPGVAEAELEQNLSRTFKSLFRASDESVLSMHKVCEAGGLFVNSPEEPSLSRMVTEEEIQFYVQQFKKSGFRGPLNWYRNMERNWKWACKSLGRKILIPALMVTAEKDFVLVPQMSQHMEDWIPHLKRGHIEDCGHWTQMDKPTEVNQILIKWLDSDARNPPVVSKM
sEH inh: soluble epoxide hydrolase (human) inhibition; P34913; recombinant human sEH enzymatic activity assay; inhibition, % at 2 µM; hit rate 0.34% among 91,000; AID 707; in the data active means inhibition above about 80%
Rev-RRE block: inhibitors of HIV-1 Rev-RRE RNA interaction; P05866; Rev peptide-RRE RNA binding, FRET; inhibition, % at 8 µM; hit rate 0.79% among 97,000;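 active means inhibition above the screen-wide mean plus 3 SD, cut at about 35% in these data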;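 further: 0% = median DMSO wells and 100% = median Neomycin B control wells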
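Test system – labelled RRE RNA duplex and labelled Rev peptide · Reagent – labelled Rev peptide · Doses – one concentration, 8 µM nominal · Incubation – 5 + 15 min at 25 °C · Signal – FRET fluorescence readout · Read-out basis – % inhibition of FRET ratio versus controls · Control set – DMSO wells as 0% and neomycin B wells as 100% inhibition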
ERa coact pot: enhances coactivator binding to human estrogen receptor alpha; P03372; TR-FRET ERalpha-LBD/SRC-Cy5 coactivator binding, 2 h; 100 = basal binding, no effect; coactivator binding (% of control), % at 25.6 µM; hit rate 1.3% among 86,000; in the data active means activity above about 200%;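 further: binding measured in presence of low estradiol as agonist stimulus; 0% = peptide alone without receptor and 100% = receptor with peptide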
ERa coact inh: blocks coactivator binding to human estrogen receptor alpha; P03372; hit rate 1.7% among 86,000; inhibition, % at 25.6 µM; TR-FRET ER-alpha LBD / SRC-1 peptide, estradiol-bound; in the data active means inhibition above about 50%;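 further: 0% = receptor plus peptide control and 100% = peptide only without receptor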
ERb SRC1 inh: ER-beta (human) coactivator binding inhibition; Q92731; TR-FRET ER-beta LBD / SRC1-Cy5 peptide binding; receptor agonist-loaded with 1 µM estradiol; inhibition, % at 25.6 µM; hit rate 1.3% among 86,000;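 active means compounds whose percent inhibition of the receptor-coactivator binding signal exceeds about 50% in the single-dose screen, limit read from the data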;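 further: 0% = receptor plus peptide wells without compound and 100% = peptide-only wells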
* marks the source's active call; other numbers are inactive results; . = not tested or not shown; [ ] = remark or other dose. Compounds with a hit are over-represented: about 3.5% of the library has one in this group of screens.

SMILES	sEH activator	sEH inh	Rev-RRE block	ERa coact pot	ERa coact inh	ERb SRC1 inh
O=C(Cn1cnc2ccccc21)NCCCN1CCOCC1	-18.3	16.2	7.9	114.0	-7.1	-3.2
CSc1nc2nc3c(c(=O)n2[nH]1)CN(Cc1ccccc1)CC3	-11.0	10.3	5.0	108.2	-1.2	6.2
O=C(CCCn1c(=S)[nH]c2cc3c(cc2c1=O)OCO3)N1CCN(c2ccc(Cl)cc2)CC1	.	.	0.2	73.5	66.0*	27.4
CC(=O)c1cccc(NC=C2C(=O)OC3(CCCCC3)OC2=O)c1	5.8	-6.1	-0.8	106.6	-7.8	-9.6
CSCC[C@@H](Nc1nc(-c2ccccc2)nc2c1oc1ccccc12)C(=O)O	5.7	-1.7	0.7	169.8	-6.2	-5.2
CCc1[nH]nc2c1C1(CCN(C(=O)c3ccccc3)CC1)C(C#N)=C(N)O2	-14.8	14.9	-5.6	110.0	0.0	-1.9
CCOc1ccccc1C1C(C(N)=O)=C(C)Nc2nc(CCCO)nn21 (configuration not stated)	21.4	-22.9	2.5	111.5	-4.6	-12.1
COc1ccc(NC(=O)C2CCN(Cc3cnn(-c4ccccc4)c3-n3cccc3)CC2)cc1OC	-14.2	12.6	6.0	107.6	-6.4	7.0
O=C(NCc1ccc2c(c1)OCO2)C1CCC(CNS(=O)(=O)c2cccc3nsnc23)CC1 (configuration not stated)	-94.3	94.3*	4.7	99.5	1.6	-2.0
COc1ccc(Oc2nc3ccccc3n(C)c2=O)cc1	4.6	-6.8	1.9	.	.	.
CC(=O)C(C(C)=O)c1c(Cl)c(O)c(O)c2c(C(=O)c3ccccc3)coc12	8.3	-6.5	4.8	82.9	22.4	55.2*[fluorescence artefact?]
O=C(CN1C(=O)NC2(CCOc3ccccc32)C1=O)Nc1ccc2c(c1)OCCO2 (configuration not stated)	-8.8	8.4	0.0	94.3	-17.0	-1.7
COC(=O)[C@@H](NC(=O)NCc1ccccc1Cl)C(C)C	-89.1	89.1*	-0.9	119.4	-3.2	-1.0
O=C(Nc1ccccc1-c1nc2ccccc2o1)c1ccc2c(c1)OCCO2	15.8	-11.5	5.2	217.0*[fluorescence artefact?]	49.5	27.9
COc1ccc(N2C(C)=CS/C2=C(/C#N)c2nnc(N3CCOCC3)n2-c2ccccc2)cc1	-4.2	3.9	-0.7	.	.	.
COC(=O)Nc1c(-c2ccccc2)nc2ccc(C)cn12	.	.	.	100.5	2.8	83.0*
Cn1ncc2c1ncn1c(-c3ccccc3Cl)nnc21	.	.	.	107.1	-11.6	-20.5
COc1ccc(-c2cc(C(F)(F)F)nc(SCC(=O)Nc3sc4c(c3C#N)CCC4)n2)cc1	.	.	-2.2	.	.	.
C=CCOc1c(Br)cc(C2NC(=O)NC(C)=C2C(C)=O)cc1OCC (configuration not stated)	3.4	-4.6	5.7	99.4	17.1	14.5
Cc1ccc(NC(=O)c2cccs2)cc1	-8.3	7.7	8.4	94.3	-10.0	-1.5
Cc1ccc(F)cc1NC(=O)c1cccc2nccnc12	13.1	-14.7	1.5	369.6*	2.5	-20.7
Cc1cc(=O)oc2cc(OCC3CC(c4ccc(N(C)C)cc4)=NO3)ccc12 (configuration not stated)	.	.	-3.8	153.2	51.4*[fluorescence artefact?]	26.8
Cc1ccc(O)c(C(=O)c2cnc3c(c2)COc2ccc(C)cc2-3)c1	-4.3	6.4	14.7	101.5	27.7	2.1
Clc1cccc(-c2ccc(/C=N/n3cnnc3)o2)c1Cl	1.0	4.6	0.0	117.6	50.7*[fluorescence artefact?]	30.8
CCOc1ccc(N2C(=O)C(Cl)=C(Nc3ccccc3O)C2=O)cc1	2.2	-4.2	36.9*	60.8	7.1	10.8
Cc1cc(NC(=O)CSc2nc3ccsc3c(=O)n2CCCCC(=O)O)no1	8.1	-6.0	6.3	113.2	5.0	-4.5
CC(NC(=O)c1ccccc1NC(=O)c1ccco1)c1ccccc1 (configuration not stated)	-1.9	-0.5	0.8	240.8*[fluorescence artefact?]	33.9	12.0
CC(C)N1CCc2c(sc(NC(=O)c3ccc(S(=O)(=O)N4CCOCC4)cc3)c2C#N)C1	.	.	.	87.9	0.2	-5.2
COC(=O)c1ccc(-n2nnnc2SCC(=O)Nc2ccccc2OC)cc1	-11.5	12.2	6.1	170.3	58.2*[fluorescence artefact?]	25.1
Cc1noc(C)c1S(=O)(=O)N1CCCC(C(=O)NCc2ccccn2)C1 (configuration not stated)	10.1	-7.8	3.5	.	.	.
